These results are taken from ChEMBL document CHEMBL4513216, “Probing the Open Global Health Chemical Diversity Library for Multistage-Active Starting Points for Next-Generation Antimalarials” (ACS Infect Dis, 2020).

The nature of the data set: Toxicity liver stage against HepG2, at 10uM. The note with it: human, HepG2-A16-CD81EGFP cells; read-out: INHIBITION
Further details: test concentration 10 uM, cell line HepG2-A16-CD81EGFP. The format is cell-based. The gist of the method:
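Uninfected HepG2-A16-CD81EGFP cells, 3 × 10^3 per well, 1536-well, plated on prespotted compound at 10 μM final, parasite-free screening media added to match infected plates; puromycin 10 μM positive, DMSO 0.5% negative; run in parallel with 48 h PbLuc assay at 37 °C, 5% CO2; viability by CellTiter-Glo luminescence, normalized to controls.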

`CCCc1nnc(N2CCN(Cc3ccccc3OC)CC2)o1`: the cytotoxicity at 10 µM was -12%.

For the compound `CCN1CCOC(CNCc2ccc(OC)c(F)c2)C1` (configuration not stated), the cytotoxicity at 10 µM amounted to 1.79%.

For the compound `CCC1CN(CCNS(C)(=O)=O)c2ccccc2O1` (configuration not stated), the cytotoxicity at 10 µM was -2.67%.

In the case of `CC(=O)Nc1nc(C(=O)Nc2ccc(N3CCCCC3)nc2)cs1`, the cytotoxicity at 10 µM turned out to be 9.46%.

For the compound `CCCOc1ccccc1CN[C@@H]1CCC[C@H]1Cc1cc(C)no1`, the cytotoxicity at 10 µM is -6.86%.

Consider `Cc1ccc(C(C)NC(=O)N2CCNC(=O)CC2)cc1F` (configuration not stated), for which the cytotoxicity at 10 µM was found to be 18.9%.

As for `COCc1nc2n(n1)CCCC2Nc1nc(C(C)C)ns1` (configuration not stated), the cytotoxicity at 10 µM came to 5.6%.

On to `CC(O)CCN(C)C(=O)Nc1ccc(Br)cc1` (configuration not stated), for which the cytotoxicity at 10 µM was -2.1%.

On to `Cc1cc(C(=O)N2CC[C@H]3[C@H]2CCN3S(C)(=O)=O)c(C)o1`, for which the cytotoxicity at 10 µM is -83.1%.

As to `CC(NC(=O)CN(C)S(C)(=O)=O)c1ccc(F)cc1` (configuration not stated), the cytotoxicity at 10 µM was -4.36%.

Regarding `Cc1cc2c(cc1NC(N)=O)OCO2`, the cytotoxicity at 10 µM was 3.13%.

In the case of `CC(=O)N1CCCN(c2cc(C3CN(C)CCO3)nc(C)n2)CC1` (configuration not stated), the cytotoxicity at 10 µM was 7.47%.

Turning to `Cc1cccc(NC(=O)c2[nH]nc(C(C)C)c2Br)n1`, the cytotoxicity at 10 µM is -2.95%.

As for `N[C@@H](C(=O)N1CCN(c2ccccc2Cl)C(=O)C1)c1ccccc1`, the cytotoxicity at 10 µM was -0.823%.

`CC(C(=O)N(Cc1ccccc1)CC(F)(F)F)S(C)(=O)=O` (configuration not stated): the cytotoxicity at 10 µM came to 11%.

As for `CC(C)c1cc(=O)[nH]c(C(C)(C)N)n1`, the cytotoxicity at 10 µM was -1.05%.

Take `O=C(NC1CCN(CC2CC2)C1)c1ccc(C(=O)c2cc[nH]c2)cc1` (configuration not stated): the cytotoxicity at 10 µM is -6.14%.

Take `Cc1nn(C)c(Cl)c1C1CCCN1Cc1noc(C2CC2)n1` (configuration not stated): the cytotoxicity at 10 µM is -1.64%.

Regarding `Cc1csc(N2CCC(CCN3CCCC3=O)CC2)n1`, the cytotoxicity at 10 µM is -5.7%.

In the case of `Cc1cnn(CCNCC(=O)NC2(C#N)CCCC2)c1`, the cytotoxicity at 10 µM was -13.2%.

For the compound `CCOC(=O)N1CCC2(CCNC2)C1` (configuration not stated), the cytotoxicity at 10 µM was 2.14%.

Regarding `CC1(c2ncc(CN(CC(=O)O)Cc3ccccc3)cn2)CCCCO1` (configuration not stated), the cytotoxicity at 10 µM was -3.73%.

Regarding `CCN(C(=O)c1nc2c(s1)CCCN2S(C)(=O)=O)C(C)C`, the cytotoxicity at 10 µM turned out to be 3.99%.

On to `CSc1nc2ncc3c(=O)n(C)ccc3n2n1`, for which the cytotoxicity at 10 µM was -11.6%.

With `CC(C)C1CN(S(=O)(=O)N2CCCC2)CCCN1Cc1ccc(F)cc1` (configuration not stated), the cytotoxicity at 10 µM came out at 7.2%.

`CN1CC2(CCN(Cc3ccoc3)CC2)COc2ccccc2S1(=O)=O`: the cytotoxicity at 10 µM is -1.48%.

`CC[C@H]1CN(C(=O)c2ccc(-n3cnnc3)nc2)CC[C@@]1(C)O`: the cytotoxicity at 10 µM is -11.9%.

Consider `CCn1cc(-c2nn3c(C(C)C)nnc3s2)c(C)n1`, for which the cytotoxicity at 10 µM was -14.6%.

`CCN(Cc1cccc2c1OCO2)C(=O)C(C)c1cccnc1` (configuration not stated): the cytotoxicity at 10 µM is -4.84%.

Turning to `Cc1csc(N2CCN(C(=O)c3cc(Cl)c[nH]3)CC2)n1`, the cytotoxicity at 10 µM was -2.82%.

In the case of `CCS(=O)(=O)N1CCC2(CC1)CC[C@@]1(C(=O)N(C)C)CN(C)C[C@@H]21`, the cytotoxicity at 10 µM turned out to be 10.4%.

Regarding `O=C(c1ccc(CNC2CCSC2)cc1)N1CCCC1` (configuration not stated), the cytotoxicity at 10 µM was -4.05%.

As to `CN1CCOC(CNCc2nc(-c3ccco3)no2)C1` (configuration not stated), the cytotoxicity at 10 µM is 3.54%.

In the case of `CC(C)(C)CN1CCCC(c2nccnc2Nc2cnccn2)C1` (configuration not stated), the cytotoxicity at 10 µM came out at 5.37%.

On to `Cc1ccc(C)c(-n2ccc3nc(N4CCCC4)ncc3c2=O)c1`, for which the cytotoxicity at 10 µM was 18.6%.

`CC(C)CCn1nc(CNc2ccc(Br)cc2)nc1O`: the cytotoxicity at 10 µM was determined as 9.84%.

`Cc1c[nH]nc1C1CCCCN1C(=O)CNS(C)(=O)=O` (configuration not stated): the cytotoxicity at 10 µM was -9.19%.

Take `CNc1cccc(C2CCCN(C(=O)c3ccncc3)C2)n1` (configuration not stated): the cytotoxicity at 10 µM was -4.02%.

With `Cc1ccc(OCCC(=O)NC(C)c2ccncc2)cc1` (configuration not stated), the cytotoxicity at 10 µM was -3.86%.

Consider `Cn1cc(CN2CCC3(CC2)NC(=O)CC3c2ccncc2)cn1` (configuration not stated), for which the cytotoxicity at 10 µM is -2.1%.

For `O=S(=O)(Nc1ccc(N2CCOCC2)cn1)c1ccc(F)cc1`, the cytotoxicity at 10 µM is -6.64%.

As to `COC(=O)N1CCC(NC(=O)c2cc(S(N)(=O)=O)ccc2C)CC1`, the cytotoxicity at 10 µM is -1.22%.

Take `CCn1c(CN(C)C)nnc1C1CCN(Cc2ccccn2)CC1`: the cytotoxicity at 10 µM was found to be 12.5%.

Regarding `O=C(c1cc(-c2cccs2)cs1)N1CCSCC1`, the cytotoxicity at 10 µM stood at 10.4%.

`Cc1nc2c(c(NC3CC3)n1)CCN(C(=O)C(C)(C)O)CC2`: the cytotoxicity at 10 µM turned out to be 4.24%.

Turning to `Cn1ncc(NC(=O)Cn2ccc(-c3cccc(F)c3)n2)n1`, the cytotoxicity at 10 µM came out at 1.73%.

For `CC(=O)N1CCCC2(CCC(=O)N2Cc2cccnc2)C1` (configuration not stated), the cytotoxicity at 10 µM amounted to 7.59%.

In the case of `COc1cc(NC2CCS(=O)(=O)C2)ncn1` (configuration not stated), the cytotoxicity at 10 µM came out at 7.53%.

Regarding `COC(=O)c1ccc2nc(CO[C@H]3CN(CC4CC4)C[C@H]3F)[nH]c2c1`, the cytotoxicity at 10 µM stood at 2.52%.

On to `O=C(c1ccc(F)cc1)N(CCCO)S(=O)(=O)c1cccs1`, for which the cytotoxicity at 10 µM is -6.24%.

For the compound `Cc1cccc(OCC(=O)N(C)C2CCN(CC3CCOC3)CC2)c1` (configuration not stated), the cytotoxicity at 10 µM was -6.22%.

Take `c1cncc(COCC2C[C@@H]3OCCN(Cc4cccnc4)[C@H]3C2)c1` (some centres not stated): the cytotoxicity at 10 µM was 12.2%.

With `O=C([C@H](O)c1ccccc1)N1CCN(c2cccc(Cl)c2)C(=O)C1`, the cytotoxicity at 10 µM is -6.17%.

On to `O[C@@H]1Cc2ccccc2[C@@H]1Nc1ncccc1F`, for which the cytotoxicity at 10 µM came out at 13.3%.

Turning to `COc1ccc(-c2cc(C(=O)NCCCn3ccnc3C)n(C)n2)cc1`, the cytotoxicity at 10 µM was -6.67%.

Take `CCC(CC)C(O)CNC(=O)Cc1c[nH]c2ncccc12` (configuration not stated): the cytotoxicity at 10 µM amounted to 0.476%.

Take `O=C(NCC1CCCO1)c1cc(COc2ccccc2F)[nH]n1` (configuration not stated): the cytotoxicity at 10 µM amounted to 10.8%.

Turning to `CC(C)c1noc(C2CCCN2C(=O)Cc2cn3ccsc3n2)n1` (configuration not stated), the cytotoxicity at 10 µM came out at 4.52%.

On to `Cc1nn(-c2ccccn2)c2c1C(c1cnn(C)c1)SCC(=O)N2` (configuration not stated), for which the cytotoxicity at 10 µM is -44.1%.

For the compound `O=C(COc1ccccc1F)NCCC(O)c1ccco1` (configuration not stated), the cytotoxicity at 10 µM is -4.18%.

Take `Cc1cnn(CC2CCCCN2Cc2nccn2CC(F)(F)F)c1` (configuration not stated): the cytotoxicity at 10 µM was -13.7%.

Turning to `CCC(Nc1nc(C(C)C)nc2c1cnn2C)c1ccncc1` (configuration not stated), the cytotoxicity at 10 µM is -48%.

In the case of `Cc1cc(C)nc(N2CCC(C(=O)Nc3ncc[nH]3)CC2)n1`, the cytotoxicity at 10 µM amounted to 4.47%.

Take `Cn1cc(CN2CCc3ncnc(N4CCOCC4)c3CC2)cn1`: the cytotoxicity at 10 µM was -3.46%.

Consider `CCCN1CCC(c2nc3ccc(-c4cccc(F)c4)cn3n2)CC1`, for which the cytotoxicity at 10 µM was -125%.

Turning to `CCOC(=O)C1CN(C(=O)COC)Cc2ncn(CC)c21` (configuration not stated), the cytotoxicity at 10 µM was found to be 6.01%.

Turning to `CC(C)C(C)NC(=O)Nc1ccc(CC(N)=O)cc1` (configuration not stated), the cytotoxicity at 10 µM is -3.36%.

With `COC(=O)CCC(=O)N1CCc2[nH]nc(-c3ccc4c(c3)OCO4)c2C1`, the cytotoxicity at 10 µM was -8.28%.

Take `Cc1nn(C)c(Cl)c1CNCCOc1ccc2c(c1)OCO2`: the cytotoxicity at 10 µM is 1.52%.

As for `COc1c(F)cccc1C(=O)N(C)Cc1nc(-c2ccccn2)no1`, the cytotoxicity at 10 µM is -1.51%.

With `COCC(=O)N1CC[C@@H]2O[C@@H](COCC3CCOCC3)CC[C@@H]21`, the cytotoxicity at 10 µM came out at 0.718%.

Turning to `Cc1ccc(S(=O)(=O)Nc2ccc(-n3cccc3C(=O)O)c(C)c2)s1`, the cytotoxicity at 10 µM came out at 6.15%.
